# This is a sample that favours compounds with a hit; in the whole collection about 0.94% have one here.
# PKA-R1A activ: activators of PKA-R1A holoenzyme, primary screen, biochemical, fluorescence polarization, Cy5-IP20, bovine R1A, mouse PKAc; 340,000 compounds, 0.083% hits; PKA-R1A dissociation; scaled: DMSO 0%, 113 µM cGMP 100%; AID 504707, 2011; activation, % at 11.4 µM; cAMP-dependent protein kinase type I-alpha regulatory subunit (Bos taurus) + …;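 active = percent activation above the mean of all tested compounds plus 3 SD, cut at about 19% in these data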;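 also: higher means more PKAc released from R1A so a rise in polarization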
# aDG glyco up: activators of alpha-DG glycosylation, primary screen, uHTS, Pro5-aDG cells, AlphaScreen; alpha-DG glycosylation AlphaScreen (IIH6); 0% Pro5, 100% B10-LARGE cell signal; activation, % at 10 µM; 360,000 compounds, 0.22% hits; AID 624168, 2012;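 active = activation of at least 8% versus controls, or a plate z-score of at least 8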;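 also: Pro5 are CHO cells carrying HIG-tagged alpha-DG that lacks glycosylation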
# UCH37 DUB inh: inhibitors of human UCH37 deubiquitinase, primary screen, biochemical, Ub-AMC cleavage, fluorescence; 330,000 compounds, 0.33% hits; Ubiquitin carboxyl-terminal hydrolase isozyme L5 (Homo sapiens), Q9Y5K5; inhibition, % (test concentration not listed); purified proteasome/UCH37; AID 588478, 2011;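 active = mean inhibition over replicate wells above about 20%, limit read from the data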;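 also: 0% = compound-free wells with enzyme and 100% = wells lacking proteasome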
# Target sequence (Q9Y5K5 whole entry, looked up): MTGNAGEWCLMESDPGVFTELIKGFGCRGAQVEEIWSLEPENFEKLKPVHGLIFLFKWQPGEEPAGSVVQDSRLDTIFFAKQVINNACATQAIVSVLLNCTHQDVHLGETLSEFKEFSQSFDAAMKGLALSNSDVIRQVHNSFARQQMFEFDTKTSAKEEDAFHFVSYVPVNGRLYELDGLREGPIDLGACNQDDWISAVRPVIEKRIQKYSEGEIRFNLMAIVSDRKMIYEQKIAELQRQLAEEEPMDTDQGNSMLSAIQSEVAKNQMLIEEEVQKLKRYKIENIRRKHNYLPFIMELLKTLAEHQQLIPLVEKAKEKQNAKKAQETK
#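 system = Proteasome-associated human UCH37 deubiquitinase | amount = 0.15 nM proteasome as dispensed | medium = pH 7.4 Tris-HCl (50 mM) with ovalbumin, ATP-MgCl2, DTT | incubation = 30 min preincubation with enzyme, 25 min cleavage at room temperature | detection = AMC fluorescence 355/460 nm | read-out basis = percent inhibition | controls = no-proteasome and no-compound wells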
# PKA-R2B act: activators of PKA-R2B holoenzyme, primary screen, biochemical, fluorescence polarization, Cy5-IP20, human. 340,000 compounds, 0.079% hits. activation, % at 11.4 µM. PKA-R2B holoenzyme dissociation; R2B truncated from residue 108, S112A mutant; 0% DMSO only, 100% 113 µM cGMP. cAMP-dependent protein kinase catalytic subunit beta (Homo sapiens) + cAMP-dependent …;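 active = activation above a cutoff set at the mean over all compounds plus 3 SD, cut at about 18% in these data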;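 also: higher means more holoenzyme dissociation and a rise in polarization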
# Fh CTSL1 inh: Fasciola hepatica cathepsin L1 inhibitors, primary screen, counter-screen for PFM18AAP inhibitor project, biochemical, QFRET, fluorogenic peptide substrate; recombinant F. hepatica cathepsin L1, Z-Leu-Arg-MCA fluorescence; inhibition, % at 5.96 µM; 300,000 compounds, 0.49% hits;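 active = inhibition above the mean of all tested compounds plus 3 SD, set per screening campaign, cut at about 17% in these data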;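 also: 0% = plate median of test compound wells and 100% = 1 µM Z-Phe-Ala-diazomethylketone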
# R2B FP artifact: fluorescence polarization artefacts, biochemical, artefact control for PKA-R2B activator project | AID 504796, 2011 | FP artifact counterscreen | shares compounds with PKA-R2B act | activation, % at 11.4 µM | 270 compounds, 6% hits; in the data active = activation above about 20%;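 also: Cy5 labelled IP20 peptide probe with compound but no PKA protein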
# PKA-R2B act conf: activators of PKA-R2B holoenzyme, confirmation, biochemical, fluorescence polarization, human; activation, % at 11.4 µM; 270 compounds, 9% hits; PKA-R2B complex, activation; shares compounds with PKA-R2B act; in the data active = activation above about 19%
# R1A FP artifact: FP signal interference without PKA proteins, confirmation, artefact control for PKA-R1A activator project, biochemical, fluorescence polarization, triplicate; shares compounds with PKA-R1A activ; Cy5-IP20 peptide alone, fluorescence polarization artifact counterscreen; activation, % at 11.4 µM; 280 compounds, 7% hits; AID 504799, 2011;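 active = mean activation over triplicate runs exceeds the adjusted cutoff derived for the parent primary screen, cut at about 19% in these data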;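 also: no PKA protein present so any polarization rise reflects compound interference; 0% = tracer peptide mix alone and 100% = mix with added PKA catalytic subunit; higher means stronger polarization artifact and likely false positive in parent screen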
# PKA-R1A confirm: activators of PKA-R1A holoenzyme, confirmation, biochemical, fluorescence polarization, Cy5-IP20, triplicate; shares compounds with PKA-R1A activ; AID 504800, 2011; 280 compounds, 9% hits; activation, % at 11.4 µM; PKA-R1A holoenzyme dissociation;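 active = mean activation over replicate wells exceeds the adjusted hit threshold taken from the earlier primary screen, cut at about 20% in these data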;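 also: 0% = holoenzyme mix with DMSO only and 100% = cGMP-activated control wells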
# * hit, by the source's call; · = no result given.
SMILES,PKA-R1A activ,aDG glyco up,UCH37 DUB inh,PKA-R2B act,Fh CTSL1 inh,R2B FP artifact,PKA-R2B act conf,R1A FP artifact,PKA-R1A confirm
Nc1ncnc2c1nc(Br)n2[C@@H]1O[C@@H]2COP(=O)(O)O[C@H]2[C@H]1O,117*,0,1,107*,7,-2,98*,-2,106*
O=C(Nc1ccc(N2CCN(Cc3ccccc3Cl)CC2)cc1)c1cccnc1,1,1,3,-7,1,·,·,·,·
CN(C)S(=O)(=O)c1ccc(S(=O)(=O)NCc2cccs2)cc1,-2,0,·,25*,0,0,-1,·,·
Cc1cc(C)c(C)c(S(=O)(=O)N2CCC(C(=O)NNC(=O)c3ccccc3O)CC2)c1C,47*,0,-9,46*,-3,53*,44*,53*,45*
CC(=NNC(=O)C1(C)CC1(Br)Br)c1ccc([N+](=O)[O-])cc1 (centres undefined),·,·,-1,·,·,·,·,·,·
Cc1ccc(NC(=O)C(=O)NCc2ccc(C=NNC(=O)c3c(C)nc4ccccn34)o2)cc1,·,·,10,·,·,·,·,·,·
COc1ccc(SC[C@H](Cc2ccccc2)N2CC[C@@H](NC(=O)OCc3ccccc3)CCC2=O)cc1,-7,0,-1,0,·,·,·,·,·
Cc1oc2ccc(OCc3c(F)cccc3Cl)cc2c1C(=O)O,51*,0,7,27*,-4,45*,52*,45*,51*
CCOP1(=O)OCC2OC(n3cnc4c(N)ncnc43)C(O)C2O1 (centres undefined),102*,0,·,91*,-3,3,65*,3,76*
COc1ccc(N2CCN(C(=O)c3ccc(OCc4c(C)noc4C)c(OC)c3)CC2)cc1,1,0,3,20*,1,3,2,·,·
Nc1nc2c(nc(Br)n2[C@@H]2O[C@@H]3COP(=O)(O)O[C@H]3[C@H]2O)c(=O)[nH]1,53*,0,0,77*,0,0,78*,0,50*
O=C(CNc1cccc2ccccc12)NN=Cc1ccc([N+](=O)[O-])cc1,·,·,0,·,·,·,·,·,·
COc1cc(OC)cc(-c2c(-c3cccs3)c3cc(Br)ccc3n2C)c1,4,0,-25,20*,·,5,1,·,·
CCN1C=C(C(=O)c2ccccc2)C(=O)CC1,9,0,4,20*,·,3,2,·,·
N/C(=N\OC(=O)COc1ccc(Cl)cc1Cl)c1ccccn1,-3,1,5,-5,-8,·,·,·,·
COC(=O)c1ccccc1-c1ccc(C(c2c(C)[nH][nH]c2=O)c2c(C)[nH][nH]c2=O)o1,-9,0,4,-1,4,·,·,·,·
CC(=O)c1cccc(NC(=O)CC2S/C(=N/N=Cc3cccs3)NC2=O)c1 (centres undefined),·,·,3,·,·,·,·,·,·
CCOc1ccc(Oc2ccc(-c3nnc(-c4ccccc4)o3)cc2[N+](=O)[O-])cc1,13,0,3,21*,0,-1,-1,·,·
O=C(CSc1nc2scc(-c3ccco3)c2c(=O)n1-c1ccccc1)N1CCOCC1,-2,0,-1,-4,-2,·,·,·,·
